pIC50: −log10 of the molar value. ≈ marks a conversion by molar mass, not a printed value. Calls of active or inactive are those of the source. The calls are words filed in the database; no cut-off is given here.
Columns and labels:
Micrococcus luteus [1] = test: Antimicrobial activity against Micrococcus luteus at 1 mg/ml incubated for 20 to 30 mins followed by incubation for 24 hrs at 37 degC by agar plate method; format: functional; details: read-out: DIZ
In short: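 Agar well diffusion on nutrient agar. Plates swabbed with 60 µL inoculum; 8 mm wells loaded with 100 µL of compound at 1.0 mg/mL. Held 20–30 min at 4 °C for diffusion, then 24 h at 37 °C. Inhibition zone diameter read in mm. Triplicate.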

[2] = Anti-inflammatory activity at 100 ug/ml using bovine serum albumin and egg albumin proteins incubated at 37 degC for 20 mins and then heated to 95 degC for 20 mins by UV-visible Spectrophotometry based protein denaturation method; format: functional
In short: (§1)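 Albumin (bovine serum or egg) at 1% in 50 mM sodium phosphate buffer pH 6.4. Mixture is 0.1 ml test sample (1 mg/ml) plus 0.2 ml albumin, made to 5 ml with buffer. Held 37 °C for 20 min, then 95 °C for 20 min. Cooled to room temperature, turbidity read at 660 nm. % inhibition = (Abs control − Abs sample)/Abs control × 100. Triplicate, averaged.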

[3] = Anti-inflammatory activity at 50 ug/ml using bovine serum albumin and egg albumin proteins incubated at 37 degC for 20 mins and then heated to 95 degC for 20 mins by UV-visible Spectrophotometry based protein denaturation method; format: functional; in short: as §1
U-937 [4] = test: Anti-inflammatory activity in human U937 cells assessed as inhibition of LPS-induced TNFalpha production at 10 uM pre-incubated for 1 hr before LPS stimulation for 24 hrs by ELISA method; format: functional
In short: (§2)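 Human U937 cells grown in RPMI1640 with 10% FBS at 37 °C, 5% CO2. Differentiated with PMA 30 ng/ml for 24 h. Test compounds added for 1 h, then LPS 1 µg/ml for 24 h. TNF-α and IL-6 in supernatant measured by ELISA. Three independent experiments.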

Salmonella typhi [5] = test: Antimicrobial activity against Salmonella typhi at 1 mg/ml incubated for 20 to 30 mins followed by incubation for 24 hrs at 37 degC by agar plate method; format: functional, Salmonella enterica subsp. enterica serovar Typhi; details: Salmonella enterica; read-out: DIZ
In short: (§3)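 Agar well diffusion on nutrient agar. Plates swabbed with 60 µL inoculum, 8 mm wells loaded with 100 µL sample at 1.0 mg/mL, streptomycin standard and control in separate wells. Plates held 20–30 min at 4 °C for diffusion, then 24 h at 37 °C. Zone diameter read in mm; triplicate.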

U-937 [6] = test: Anti-inflammatory activity in human U937 cells assessed as inhibition of LPS-induced IL6 production at 10 uM pre-incubated for 1 hr before LPS stimulation for 24 hrs by ELISA method; format: functional; in short: as §2
[7] = Anti-inflammatory activity using bovine serum albumin and egg albumin proteins incubated at 37 degC for 20 mins and then heated to 95 degC for 20 mins by UV-visible Spectrophotometry based protein denaturation method; format: functional; in short: as §1
Salmonella paratyphi [8] = test: Antimicrobial activity against Salmonella paratyphi at 1 mg/ml incubated for 20 to 30 mins followed by incubation for 24 hrs at 37 degC by agar plate method; format: functional, Salmonella enterica subsp. enterica serovar Paratyphi A; details: Salmonella enterica; read-out: DIZ; in short: as §3
U-937 [9] = test: Anti-inflammatory activity in human U937 cells assessed as inhibition of LPS-induced IL6 production pre-incubated for 1 hr before LPS stimulation for 24 hrs by ELISA method; format: functional, cell-based; in short: as §2
U-937 [10] = test: Anti-inflammatory activity in human U937 cells assessed as inhibition of LPS-induced TNFalpha production pre-incubated for 1 hr before LPS stimulation for 24 hrs by ELISA method; format: functional, cell-based; in short: as §2
Micrococcus luteus [11] = test: Antimicrobial activity against Micrococcus luteus incubated for 12 to 16 hrs by tube dilution method; format: functional
In short: (§4)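 Tube dilution, serial from 500 to 1.9 µg/mL, plus drug-free control tube. Each tube inoculated with 1 mL culture at OD 0.2, incubated 37 °C for 12–16 h. MIC is the lowest concentration with no growth by turbidity. MBC is found by plating each tube on nutrient agar: the lowest concentration at which all cells are killed.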

Salmonella paratyphi [12] = test: Antimicrobial activity against Salmonella paratyphi incubated for 12 to 16 hrs by tube dilution method; format: functional, Salmonella enterica subsp. enterica serovar Paratyphi A; details: Salmonella enterica
In short: (§5)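 Broth tube dilution, two-fold serial dilutions from 500 to 1.9 µg/mL plus a drug-free control tube. Each tube inoculated with 1 mL culture at OD 0.2 (~McFarland standard), 37 °C for 12-16 h. Turbidity compared with the control tube. MIC is the lowest concentration giving complete growth inhibition.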

Salmonella typhi [13] = test: Antimicrobial activity against Salmonella typhi incubated for 12 to 16 hrs by tube dilution method; format: functional, Salmonella enterica subsp. enterica serovar Typhi; details: Salmonella enterica; in short: as §5
Micrococcus luteus [14] = test: Antimicrobial activity against Micrococcus luteus incubated for 12 to 16 hrs followed by plating in nutrient agar by tube dilution method; format: functional; in short: as §4
Salmonella paratyphi [15] = test: Antimicrobial activity against Salmonella paratyphi incubated for 12 to 16 hrs followed by plating in nutrient agar by tube dilution method; format: functional, Salmonella enterica subsp. enterica serovar Paratyphi A; details: Salmonella enterica
In short: (§6)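 After 12-16 h at 37 °C in tube dilution (500 to 1.9 µg/mL; 1 mL inoculum at OD 0.2), the culture from each tube was plated on nutrient agar. MBC is the concentration at which cells are completely killed.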

Salmonella typhi [16] = test: Antimicrobial activity against Salmonella typhi incubated for 12 to 16 hrs followed by plating in nutrient agar by tube dilution method; format: functional, Salmonella enterica subsp. enterica serovar Typhi; details: Salmonella enterica; in short: as §6
Mus musculus [17] = test: Anti-inflammatory activity in Balb/c mouse assessed as reduction in LPS-induced serum IL6 production at 100 mg/kg, ig dosed for 3 consecutive days before LPS challenge and measured 6 hrs post LPS injection by ELISA method; format: functional, organism-based
In short: (§7)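 Male Balb/c mice (20–25 g), 8 per group. Test compound at 100 mg/kg suspended in 2% gum acacia (10 ml/kg), given orally (intragastric) for 3 consecutive days. On day 3, LPS (10 mg/kg) given ip 1 h after the oral dose. Serum taken from retro-orbital blood 6 h after LPS; TNF-α and IL-6 measured by ELISA. Mean ± S.E.M.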

Mus musculus [18] = test: Anti-inflammatory activity in Balb/c mouse assessed as reduction in LPS-induced serum TNFalpha production at 100 mg/kg, ig dosed for 3 consecutive days before LPS challenge and measured 6 hrs post LPS injection by ELISA method; format: functional, organism-based; in short: as §7

SMILES | zone of inhibition at 1000 µg/mL (Micrococcus luteus [1]) [mm] | inhibition [2] [%] | inhibition [3] [%] | inhibition at 10 µM (U-937 [4]) [%] | zone of inhibition at 1000 µg/mL (Salmonella typhi [5]) [mm] | inhibition at 10 µM (U-937 [6]) [%] | IC50 [7] [µg/mL] | zone of inhibition at 1000 µg/mL (Salmonella paratyphi [8]) [mm] | pIC50 (U-937 [9]) | pIC50 (U-937 [10]) | MIC (Micrococcus luteus [11]) [µg/mL] | MIC (Salmonella paratyphi [12]) [µg/mL] | MIC (Salmonella typhi [13]) [µg/mL] | MBC (Micrococcus luteus [14]) [µg/mL] | MBC (Salmonella paratyphi [15]) [µg/mL] | MBC (Salmonella typhi [16]) [µg/mL] | inhibition (Mus musculus [17]) | inhibition (Mus musculus [18])
Cc1ccc(-c2nn(-c3ccccc3)cc2CO)cc1 | 16.5 | 81.9 | 60.3 | 0.74 | 19 | 20.9 | 61.05 (≈ 231 µM) | 14 | – | – | – | – | – | – | – | – | – | –
COc1ccc(C2CNC(=O)C2)cc1OC1CCCC1 (stereo not drawn) [ROLIPRAM] | – | – | – | 59.1 | – | 53.5 | – | – | 5.93 | 5.95 | – | – | – | – | – | – | – | –
OCc1cn(Cc2cn(-c3ccc(Cl)cc3)nc2-c2ccccc2)nn1 | 11.5 | 78.5 | 55.2 | 12.7 | 19.5 | 38.8 | 63.74 (≈ 174 µM) | 16.5 | – | – | – | – | – | – | – | – | – | –
COc1ccc(-c2nn(-c3ccccc3)cc2Cn2cc(CO)nn2)cc1 | 26 | 86.2 | 69 | 40.9 | 16 | 46.7 | 58 (≈ 160 µM) | 19 | 5.02 | 4.76 | 125 (≈ 346 µM) | 62.5 (≈ 173 µM) | 62.5 (≈ 173 µM) | 125 (≈ 346 µM) | 62.5 (≈ 173 µM) | 125 (≈ 346 µM) | – | –
Cc1ccc(-n2cc(Cn3cc(CO)nn3)c(-c3ccccc3)n2)cc1 | – | 83.6 | 66.4 | 31.2 | 19 | 50.4 | 59.79 (≈ 173 µM) | 11.5 | 5.06 | 4.67 | – | – | – | – | – | – | – | –
OCc1cn(Cc2cn(-c3ccccc3)nc2-c2ccccc2)nn1 | – | 38.8 | 10.3 | 15.7 | – | 53 | 128.89 (≈ 389 µM) | 12.5 | 5.09 | 4.45 | – | – | – | – | – | – | – | –
OCc1cn(Cc2cn(-c3ccccc3)nc2-c2ccc(Cl)cc2)nn1 | – | 73.3 | 49.1 | 19.2 | – | 76.9 | 68.24 (≈ 187 µM) | 15 | 5.21 | 4.51 | – | – | – | – | – | – | – | –
Cc1ccc(-n2cc(Cn3cc(CO)nn3)c(-c3ccccc3)n2)cc1C | – | 77.6 | 46.5 | 41.7 | 15.5 | 87 | 64.44 (≈ 179 µM) | – | 5.11 | 4.76 | – | – | – | – | – | – | inactive | Active
COc1ccc(-c2nn(-c3ccccc3)cc2CO)cc1 | – | 47.4 | 15.5 | 22.9 | – | 68.5 | 105.45 (≈ 376 µM) | 11.5 | 5.08 | 4.45 | – | – | – | – | – | – | – | –
OCc1cn(-c2ccc(Cl)cc2)nc1-c1ccccc1 | 26.5 | 92.2 | 76.7 | 2.61 | 21.5 | 21.6 | 54.21 (≈ 190 µM) | 18 | – | – | 3.9 (≈ 13.7 µM) | 31.2 (≈ 110 µM) | 62.5 (≈ 219 µM) | 7.81 (≈ 27.4 µM) | 62.5 (≈ 219 µM) | 125 (≈ 439 µM) | – | –

— ChEMBL document CHEMBL4177578, “Synthesis, pharmacological activities and molecular docking studies of pyrazolyltriazoles as anti-bacterial and anti-inflammatory agents” (Bioorg Med Chem, 2017)
